{
  "source": "paper PMC5010146",
  "about": "(European journal of medicinal chemistry, 2016)",
  "key": {"[1]": {"target": "T1, 15-LOX-1 (Homo sapiens, UniProt P16050)", "T1 sequence (P16050 1-662)": "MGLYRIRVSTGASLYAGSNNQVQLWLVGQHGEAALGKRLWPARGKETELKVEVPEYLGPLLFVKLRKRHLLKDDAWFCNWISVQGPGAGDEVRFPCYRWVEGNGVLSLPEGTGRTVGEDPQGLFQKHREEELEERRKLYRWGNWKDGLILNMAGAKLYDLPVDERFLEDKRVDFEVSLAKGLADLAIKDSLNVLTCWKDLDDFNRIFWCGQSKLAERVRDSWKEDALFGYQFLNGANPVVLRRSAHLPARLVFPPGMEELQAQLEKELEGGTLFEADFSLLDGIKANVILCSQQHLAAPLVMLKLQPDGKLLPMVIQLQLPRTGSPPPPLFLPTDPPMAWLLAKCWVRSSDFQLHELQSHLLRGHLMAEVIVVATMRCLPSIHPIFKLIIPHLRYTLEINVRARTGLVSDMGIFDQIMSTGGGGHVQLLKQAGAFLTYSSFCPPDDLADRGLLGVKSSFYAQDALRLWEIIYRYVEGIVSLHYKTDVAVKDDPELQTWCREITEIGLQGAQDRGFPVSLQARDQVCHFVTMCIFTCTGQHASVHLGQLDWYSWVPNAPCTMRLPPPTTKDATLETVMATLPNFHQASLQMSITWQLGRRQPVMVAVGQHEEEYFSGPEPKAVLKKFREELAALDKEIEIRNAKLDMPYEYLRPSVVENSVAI", "assay": "15-LOX-1 enzyme inhibition, UV absorbance", "format": "biochemical"}, "[2]": {"system": "HT-22 cells", "assay": "Glutamate-induced lipid peroxidation, BODIPY staining, FACS", "format": "cell-based", "conditions": "1 μM, 16 h after initiation of glutamate challenge", "method_in_brief": "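HT-22 cells were seeded at 5x10^4 per well, left overnight, then exposed to 4 mM glutamate with or without test compound (10 µM) or 1 µM reference inhibitor for 6–7 h or 14–16 h. Staining used BODIPY 581/591 C11 (2 µM final, 1 h, 37°C). The red-to-green fluorescence shift was read by FACS at 488 nm excitation. At least three independent experiments, triplicates.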"}, "[3]": {"system": "15-LOX-1", "conditions": "mouse, transient cerebral ischemia; cited from earlier work"}, "[4]": {"system": "HT-22 cells", "assay": "Glutamate-induced cell death, xCELLigence impedance and MTT", "format": "cell-based"}, "[5]": {"target": "T2, human 15-lipoxygenase-1 (15-LOX-1) (Homo sapiens, UniProt P16050)", "T2 sequence (P16050 1-662)": "T1 sequence (P16050 1-662)", "assay": "Michaelis-Menten enzyme kinetics analysis of 15-LOX-1 inhibition", "format": "biochemical", "conditions": "Lineweaver-Burk: Km increases, Vmax constant"}},
  "data": [
    {"smiles": "CCCCNC(=O)c1cc(-c2ccc(Cl)cc2)sc1N", "note": "[Compound 3l, 2-amino-N-butyl-5-(4-chlorophenyl)thiophene-3-carboxamide]", "values": [
      {"measurement": "inhibitory potency in words", "setting": "[1]", "value": "inactive"}
    ]},
    {"smiles": "c1ccc2c(c1)SCc1c-2[nH]c2ccccc12", "note": "[PD-146176]", "values": [
      {"measurement": "effect on boost of lipid peroxides", "setting": "[2]", "value": "significantly attenuated"},
      {"measurement": "effect on infarct size", "setting": "[3]", "value": "significantly reduced the infarct size"},
      {"measurement": "protection against glutamate toxicity compared with ThioLox", "setting": "[4]; 1 μM", "value": "Comparable results"}
    ]},
    {"smiles": "CCCCNC(=O)c1cc(Cc2ccccc2)sc1N", "note": "[Compound 3n, 2-amino-5-benzyl-N-butylthiophene-3-carboxamide]", "values": [
      {"measurement": "inhibitory potency in words", "setting": "[1]", "value": "inactive"}
    ]},
    {"smiles": "CCCCNC(=O)c1cc(-c2ccc(Br)cc2)sc1N", "note": "[Compound 3m, 2-amino-5-(4-bromophenyl)-N-butylthiophene-3-carboxamide]", "values": [
      {"measurement": "inhibitory potency in words", "setting": "[1]", "value": "inactive"}
    ]},
    {"smiles": "CCCCNC(=O)c1cc(-c2ccccc2)sc1N", "note": "[Compound A9, 2-amino-N-butyl-5-phenylthiophene-3-carboxamide]", "values": [
      {"measurement": "time of addition after glutamate challenge at which cells were still protected", "setting": "[4]; post-treatment 5 and 10 μM, added 2-8 h after glutamate", "value": "up to 8 h"},
      {"measurement": "mechanism of 15-LOX-1 inhibition", "setting": "[5]", "value": "competitive inhibition"}
    ]}
  ]
}
